The values below come from ChEMBL document CHEMBL5143527, “Discovery and optimization of cyclohexane-1,4-diamines as allosteric MALT1 inhibitors” (Eur J Med Chem, 2022).

Converted amounts (≈) assume the structure as drawn.

In one data set the target is Cytochrome P450 2C9 (Homo sapiens, UniProt P11712). The data set is described as follows: Inhibition of CYP2C9 (unknown origin). The data set is classed as ADME.
Data set [1] can be described thus: Solubility of compound in PBS at pH 7.4 incubated for 20 to 24 hrs under shaking condition by LC-MS analysis. It is filed as physicochemical. As to conditions: time 20-24 hrs. The method, boiled down: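 Dried-DMSO solubility: 10 mM DMSO stock dried down, residue resolubilized in 0.1 M phosphate buffer, pH 7.4.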
Another data set deals with Cytochrome P450 2D6 (Homo sapiens, UniProt P10635). The data set is described as follows: Inhibition of CYP2D6 (unknown origin). The data set is classed as ADME.
A further data set addresses Cytochrome P450 2C19 (Homo sapiens, UniProt P33261). The data set is described as follows: Inhibition of CYP2C19 (unknown origin). The data set is classed as ADME.
Data set [2] can be described thus: Metabolic stability in human liver microsomes assessed as intrinsic clearance by LC-MS/MS analysis. The data set is classed as ADME, Microsome. As to conditions: read-out: CLH. A digest of the protocol: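 Human liver microsomes, compound incubated; intrinsic clearance from disappearance of the parent compound over time.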
The target of data set [3] is Voltage-gated inwardly rectifying potassium channel KCNH2 (Homo sapiens, UniProt Q12809). Put plainly: Inhibition of human ERG. The data set is classed as toxicity.
Data set [4] can be described thus: AUC in Wistar Han rat at 0.9 mg/kg, po or 0.5 mg/kg, iv. It is filed as ADME, organism-based. Also on record: dose 0.9 mg/kg, route po. As to conditions: in vivo.
Data set [5] in a line: Half life in Wistar Han rat at 0.9 mg/kg, po or 0.5 mg/kg, iv. The data set is classed as ADME, organism-based. Conditions: in vivo.
Data set [6] concerns the target T1, Mucosa-associated lymphoid tissue lymphoma translocation protein 1 (Homo sapiens, UniProt Q9UDY8).
T1 sequence (Q9UDY8 whole entry): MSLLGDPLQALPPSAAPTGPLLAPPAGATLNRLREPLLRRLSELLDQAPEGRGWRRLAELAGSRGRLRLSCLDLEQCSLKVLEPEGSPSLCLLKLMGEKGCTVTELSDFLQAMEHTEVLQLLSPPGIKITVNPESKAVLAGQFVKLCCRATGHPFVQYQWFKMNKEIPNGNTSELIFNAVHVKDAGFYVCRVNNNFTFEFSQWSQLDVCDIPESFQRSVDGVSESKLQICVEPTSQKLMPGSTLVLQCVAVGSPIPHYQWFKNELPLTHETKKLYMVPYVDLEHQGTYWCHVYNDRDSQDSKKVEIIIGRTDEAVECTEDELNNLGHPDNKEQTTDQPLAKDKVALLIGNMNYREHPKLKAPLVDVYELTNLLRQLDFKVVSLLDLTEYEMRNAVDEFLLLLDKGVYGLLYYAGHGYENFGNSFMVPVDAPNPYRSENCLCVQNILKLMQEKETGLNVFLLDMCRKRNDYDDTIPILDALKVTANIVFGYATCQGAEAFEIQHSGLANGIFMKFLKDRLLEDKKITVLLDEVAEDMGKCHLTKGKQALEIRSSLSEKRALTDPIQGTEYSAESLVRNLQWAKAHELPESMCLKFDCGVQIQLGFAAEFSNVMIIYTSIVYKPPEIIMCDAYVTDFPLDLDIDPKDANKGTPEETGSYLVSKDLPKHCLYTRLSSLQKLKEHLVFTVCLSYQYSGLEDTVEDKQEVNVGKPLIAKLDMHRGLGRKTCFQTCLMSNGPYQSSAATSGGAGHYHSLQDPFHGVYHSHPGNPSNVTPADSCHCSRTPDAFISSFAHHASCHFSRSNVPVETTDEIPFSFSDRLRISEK
The data set is described as follows: Inhibition of human MALT1 in human MCF7 cells assessed as MALT1 mediated cleavage of human A20 in cytosol by fluorescence microscopy. The data set is classed as subcellular. A digest of the protocol:
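Cellular MALT1 activity in MCF7 cells, read as inhibition of MALT1-mediated cleavage of human A20.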

Data set [7] is described as follows: Volume of distribution at steady state in Wistar Han rat at 0.9 mg/kg, po or 0.5 mg/kg, iv. It is filed as ADME, organism-based. Conditions: in vivo.
The next data set concerns the target Cytochrome P450 3A4 (Homo sapiens, UniProt P08684). The data set is described as follows: Inhibition of CYP3A4 (unknown origin). The data set is classed as ADME.
A further data set addresses T2, Cytochrome P450 1A2 (Homo sapiens, UniProt P05177).
T2 sequence (P05177 whole entry): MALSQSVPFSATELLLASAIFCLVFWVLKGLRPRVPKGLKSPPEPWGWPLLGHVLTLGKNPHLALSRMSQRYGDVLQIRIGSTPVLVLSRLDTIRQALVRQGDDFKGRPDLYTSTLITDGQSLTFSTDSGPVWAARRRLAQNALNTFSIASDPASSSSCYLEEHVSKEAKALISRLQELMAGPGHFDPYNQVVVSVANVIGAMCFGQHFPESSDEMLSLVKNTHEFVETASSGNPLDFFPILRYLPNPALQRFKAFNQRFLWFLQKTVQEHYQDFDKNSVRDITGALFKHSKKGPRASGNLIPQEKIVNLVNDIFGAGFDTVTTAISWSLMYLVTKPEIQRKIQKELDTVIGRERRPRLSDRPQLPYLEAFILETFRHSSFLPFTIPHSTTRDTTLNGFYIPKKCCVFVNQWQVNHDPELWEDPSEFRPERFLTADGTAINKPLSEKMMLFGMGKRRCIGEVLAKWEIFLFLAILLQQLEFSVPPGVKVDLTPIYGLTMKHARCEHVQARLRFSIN
The data set is described as follows: Inhibition of CYP1A2 (unknown origin). The data set is classed as ADME.

Data set [8] in a line: Passive permeability of compound across apical to basolateral in human Caco2 cells at 10 uM and measured upto 120 mins by LC-MS/MS analysis. The data set is classed as ADME, cell-based. Conditions: Caco-2. The method, boiled down: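 Apical-to-basolateral passive permeability across Caco-2 monolayers, run in the presence of inhibitors of the efflux transporters P-gp, BCRP and MRP2.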
Background: Caco-2 monolayers are a common model of the intestinal barrier.

Data set [9] in a line: Oral bioavailability in Wistar Han rat at 0.9 mg/kg. The data set is classed as ADME, organism-based. As to conditions: in vivo.
The target in data set [10] is T1, Mucosa-associated lymphoid tissue lymphoma translocation protein 1. Put plainly: Inhibition of human MALT1 assessed as cleavage of substrate using fluorescent labeled Ac-LRSR-Rh110 peptide as substrate incubated for 30 mins followed by substrate addition and measured after 3 to 4 hrs by FRET assay. The method, boiled down: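 Fluorogenic MALT1 cleavage assay with the tetrapeptide LRSR carrying rhodamine 110 and a non-fluorescent quencher; signal read as FRET. Horseradish peroxidase and resazurin redox counter-assays used to exclude artefacts. Values are the mean of at least three independent measurements, with standard deviation.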

Data set [11] in a line: Lipophilicity, log D of compound at 7.4 by LC-MS analysis. It is filed as physicochemical. Conditions: pH 7.4. The method, boiled down: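 ChromlogD at pH 7.4: retention time on an LCMS system with an aqueous mobile phase, converted to lipophilicity with a calibration curve.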

Sequence of Cytochrome P450 2C19 (P33261 whole entry): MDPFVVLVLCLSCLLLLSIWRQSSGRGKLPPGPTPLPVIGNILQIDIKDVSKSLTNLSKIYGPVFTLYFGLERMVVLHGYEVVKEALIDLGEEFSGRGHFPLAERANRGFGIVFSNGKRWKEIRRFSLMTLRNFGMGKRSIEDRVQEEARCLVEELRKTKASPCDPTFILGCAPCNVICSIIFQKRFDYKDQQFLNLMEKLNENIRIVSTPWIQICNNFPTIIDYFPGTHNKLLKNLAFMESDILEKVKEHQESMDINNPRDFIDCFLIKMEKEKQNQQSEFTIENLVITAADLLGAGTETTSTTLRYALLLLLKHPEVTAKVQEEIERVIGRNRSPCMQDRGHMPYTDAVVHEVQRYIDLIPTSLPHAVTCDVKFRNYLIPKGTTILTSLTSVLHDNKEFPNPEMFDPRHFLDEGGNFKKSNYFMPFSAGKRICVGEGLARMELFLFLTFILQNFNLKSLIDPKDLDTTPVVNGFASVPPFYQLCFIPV
Sequence of Cytochrome P450 2C9 (P11712 whole entry): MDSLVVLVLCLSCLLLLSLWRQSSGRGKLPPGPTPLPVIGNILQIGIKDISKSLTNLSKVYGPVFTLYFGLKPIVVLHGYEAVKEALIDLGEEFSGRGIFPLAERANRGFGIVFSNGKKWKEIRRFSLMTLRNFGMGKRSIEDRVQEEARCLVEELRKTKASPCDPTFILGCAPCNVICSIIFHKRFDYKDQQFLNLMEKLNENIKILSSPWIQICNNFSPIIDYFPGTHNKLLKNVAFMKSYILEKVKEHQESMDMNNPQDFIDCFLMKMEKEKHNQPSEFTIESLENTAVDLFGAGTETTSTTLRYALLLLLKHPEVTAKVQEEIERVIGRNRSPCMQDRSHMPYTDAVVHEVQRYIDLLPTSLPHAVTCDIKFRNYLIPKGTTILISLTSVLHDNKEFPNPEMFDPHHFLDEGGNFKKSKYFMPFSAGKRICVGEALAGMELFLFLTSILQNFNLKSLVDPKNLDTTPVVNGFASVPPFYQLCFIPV
Sequence of Cytochrome P450 2D6 (P10635 whole entry): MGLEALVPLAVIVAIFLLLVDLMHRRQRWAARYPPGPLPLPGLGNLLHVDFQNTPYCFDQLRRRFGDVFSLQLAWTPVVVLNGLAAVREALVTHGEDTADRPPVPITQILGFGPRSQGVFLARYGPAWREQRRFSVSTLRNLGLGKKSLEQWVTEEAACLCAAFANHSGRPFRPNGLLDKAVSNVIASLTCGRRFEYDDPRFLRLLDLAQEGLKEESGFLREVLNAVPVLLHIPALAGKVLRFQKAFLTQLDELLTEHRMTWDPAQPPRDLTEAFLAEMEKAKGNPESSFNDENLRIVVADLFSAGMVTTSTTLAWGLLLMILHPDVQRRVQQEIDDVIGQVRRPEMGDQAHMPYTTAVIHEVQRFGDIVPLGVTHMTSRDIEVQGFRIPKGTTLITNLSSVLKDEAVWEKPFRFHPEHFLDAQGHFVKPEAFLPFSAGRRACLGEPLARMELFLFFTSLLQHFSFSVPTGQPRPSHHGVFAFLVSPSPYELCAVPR
Sequence of Cytochrome P450 3A4 (P08684 whole entry): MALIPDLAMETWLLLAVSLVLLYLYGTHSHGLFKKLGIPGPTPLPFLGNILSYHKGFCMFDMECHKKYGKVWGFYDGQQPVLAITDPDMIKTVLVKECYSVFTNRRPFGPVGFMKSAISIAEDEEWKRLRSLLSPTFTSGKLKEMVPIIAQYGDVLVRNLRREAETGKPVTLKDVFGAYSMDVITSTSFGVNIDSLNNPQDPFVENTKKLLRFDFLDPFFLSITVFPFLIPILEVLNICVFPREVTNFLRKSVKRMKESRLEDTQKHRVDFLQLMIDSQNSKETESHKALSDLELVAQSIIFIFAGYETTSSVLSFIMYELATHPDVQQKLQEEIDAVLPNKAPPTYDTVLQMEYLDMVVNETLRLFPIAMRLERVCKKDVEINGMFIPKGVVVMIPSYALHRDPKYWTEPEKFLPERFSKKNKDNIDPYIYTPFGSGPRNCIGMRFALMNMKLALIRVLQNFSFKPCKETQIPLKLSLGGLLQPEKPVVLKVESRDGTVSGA
Sequence of Voltage-gated inwardly rectifying potassium channel KCNH2 (Q12809 whole entry): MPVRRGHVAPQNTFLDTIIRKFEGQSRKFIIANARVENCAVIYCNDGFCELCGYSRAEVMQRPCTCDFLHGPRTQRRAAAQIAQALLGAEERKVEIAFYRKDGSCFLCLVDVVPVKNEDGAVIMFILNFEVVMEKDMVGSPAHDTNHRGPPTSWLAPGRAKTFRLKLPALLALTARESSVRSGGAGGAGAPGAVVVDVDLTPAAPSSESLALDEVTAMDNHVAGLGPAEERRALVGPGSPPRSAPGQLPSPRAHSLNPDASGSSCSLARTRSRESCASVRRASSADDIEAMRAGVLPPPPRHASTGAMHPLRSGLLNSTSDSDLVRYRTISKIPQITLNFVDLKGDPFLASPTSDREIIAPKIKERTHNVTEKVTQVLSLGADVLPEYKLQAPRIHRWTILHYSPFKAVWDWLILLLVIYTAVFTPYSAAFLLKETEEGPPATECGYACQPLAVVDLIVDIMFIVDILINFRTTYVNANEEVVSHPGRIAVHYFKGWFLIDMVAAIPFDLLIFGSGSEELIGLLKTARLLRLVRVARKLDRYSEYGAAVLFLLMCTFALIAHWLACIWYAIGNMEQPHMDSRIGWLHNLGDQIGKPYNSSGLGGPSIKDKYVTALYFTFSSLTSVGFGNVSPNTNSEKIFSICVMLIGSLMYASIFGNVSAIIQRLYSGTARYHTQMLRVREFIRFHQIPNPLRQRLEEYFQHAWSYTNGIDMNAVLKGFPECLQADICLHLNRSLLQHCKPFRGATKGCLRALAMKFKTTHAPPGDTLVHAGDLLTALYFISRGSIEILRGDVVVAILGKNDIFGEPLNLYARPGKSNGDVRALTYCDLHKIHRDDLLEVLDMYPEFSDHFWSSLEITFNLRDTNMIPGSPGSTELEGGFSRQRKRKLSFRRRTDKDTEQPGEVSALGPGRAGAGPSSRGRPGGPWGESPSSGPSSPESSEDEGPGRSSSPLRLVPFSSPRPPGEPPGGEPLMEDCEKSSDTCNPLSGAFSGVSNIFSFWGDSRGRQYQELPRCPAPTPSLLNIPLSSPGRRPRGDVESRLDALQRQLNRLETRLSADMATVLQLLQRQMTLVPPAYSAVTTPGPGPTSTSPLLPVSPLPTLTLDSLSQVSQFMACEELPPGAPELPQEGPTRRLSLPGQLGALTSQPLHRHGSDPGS

Consider `FC(F)(F)c1nccc(N[C@H]2CC[C@@H](Nc3ccc4nnc(Cl)n4n3)CC2)n1`, for which the IC50 at Cytochrome P450 2C9 was 10 µM; on Cytochrome P450 2D6, over 30 µM; against Cytochrome P450 2C19, 14 µM; in data set [3] it was 24 µM; in data set [6] it was 3.2 µM; against Cytochrome P450 3A4 it was 18 µM. The values for the IC50 (against Cytochrome P450 1A2; in [10]) were over 30 µM and 0.3 µM, respectively. Besides, in [1], the solubility is 19 µM (≈ 7.84 µg/mL). Also, the microsomal CLint in data set [2] was under 3 µL/min/mg. This molecule also gave an AUC in data set [4] of 3.21 µM·h. For the same molecule, the half-life in data set [5] was 4 h. The molecule further had a Vdss in data set [7] of 2.2 L/kg. Besides, the Papp A→B at 2 h, 10 µM in data set [8] was 44 ×10⁻⁶ cm/s. Also, the bioavailability in data set [9] came to 72%. Moreover, the logD in [11] amounted to 3.1.

As a reminder, the IC50 is the midpoint of a concentration-inhibition curve. Usually solubility stands for the dissolved amount per volume that the medium holds. A higher solubility goes with much dissolved substance. Usually AUC stands for the area under the concentration-time curve, a measure of exposure. High values mean more exposure, low ones less exposure. Broadly, the half-life is the time needed for the level to fall by half in the phase considered. Low values mean fast loss, high ones slow loss. The term Papp A→B denotes how fast a substance crosses the layer from the apical side. A higher Papp A→B goes with fast passage. The bioavailability is dose-corrected exposure relative to a reference, in per cent. Read a high bioavailability as much systemic uptake. The term logD denotes the decadic logarithm of the distribution of all forms, ionised or not, between an organic phase and buffer at a given pH. A lower logD goes with lower lipophilicity.
